Source: PMC12215967 (Scientific Reports, 2025)
Entries after “also recorded” stand apart in the source; their conditions may differ.

What was measured:
[1] = proton relaxivity measurement; type: physicochemical; settings: 128 MHz, 298 K
[2] = test system: HT-1080 transplanted tumors (CD13 positive expression); assay: T1WI MRI of HT-1080 tumor-bearing mice, T/NT ratio; type: in vivo, human fibrosarcoma in BALB/c nude mice
[3] = test system: HT-29 transplanted tumors (CD13 negative expression); assay: T1WI MRI of HT-29 tumor-bearing mice, T/NT ratio; type: in vivo, human colorectal adenocarcinoma in BALB/c nude mice
[4] = test system: HT-1080 transplanted tumors; assay: tumor size on transverse MRI, HT-1080; type: in vivo, human fibrosarcoma in BALB/c nude mice
Summary of the method: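 8-week BALB/c nude mice (~25 g, SPF) bore right-axillary HT-1080 xenografts from 5 × 10^6 cells. At ~1 cm, mice got Gd-labeled probe (200 µg i.p.) and 3.0T T1WI MRI with a small-animal coil (TR 200 ms, TE 2.46 ms, 3 mm slices). Test compound was then given at 0.5 mg/kg/day i.p. for 7 days, with repeat MRI on day 8. Groups were compared by one-way ANOVA.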

[5] = test system: HT-29 transplanted tumors; assay: tumor size on transverse MRI, HT-29; type: in vivo, human colorectal adenocarcinoma in BALB/c nude mice
APN/CD13 = assay: immunohistochemistry of APN/CD13 expression in HT-1080 transplanted tumors; type: in vivo, human fibrosarcoma in BALB/c nude mice; settings: ubenimex 0.5 mg/kg/day i.p., one week / 7 days
Summary of the method: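 HT-1080 cells, grown in DMEM with 10% FBS at 37 °C and 5% CO2, were inoculated at 5 × 10^6 cells into the right axilla of 8-week BALB/c nude mice. Tumors reached about 1 cm. Test compound was given at 0.5 mg/kg/day i.p. for 7 days. After the day-8 MRI, tumors were harvested, formaldehyde-fixed for 48 h, paraffin-embedded, cut at 5 μm and immunostained for APN/CD13.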

CD13 receptor = CD13 receptor (Homo sapiens, UniProt P15144); assay: competitive cell binding assay; settings: HT-1080 cells, 0.01 to 60.00 µM
Sequence of CD13 receptor (P15144 whole entry): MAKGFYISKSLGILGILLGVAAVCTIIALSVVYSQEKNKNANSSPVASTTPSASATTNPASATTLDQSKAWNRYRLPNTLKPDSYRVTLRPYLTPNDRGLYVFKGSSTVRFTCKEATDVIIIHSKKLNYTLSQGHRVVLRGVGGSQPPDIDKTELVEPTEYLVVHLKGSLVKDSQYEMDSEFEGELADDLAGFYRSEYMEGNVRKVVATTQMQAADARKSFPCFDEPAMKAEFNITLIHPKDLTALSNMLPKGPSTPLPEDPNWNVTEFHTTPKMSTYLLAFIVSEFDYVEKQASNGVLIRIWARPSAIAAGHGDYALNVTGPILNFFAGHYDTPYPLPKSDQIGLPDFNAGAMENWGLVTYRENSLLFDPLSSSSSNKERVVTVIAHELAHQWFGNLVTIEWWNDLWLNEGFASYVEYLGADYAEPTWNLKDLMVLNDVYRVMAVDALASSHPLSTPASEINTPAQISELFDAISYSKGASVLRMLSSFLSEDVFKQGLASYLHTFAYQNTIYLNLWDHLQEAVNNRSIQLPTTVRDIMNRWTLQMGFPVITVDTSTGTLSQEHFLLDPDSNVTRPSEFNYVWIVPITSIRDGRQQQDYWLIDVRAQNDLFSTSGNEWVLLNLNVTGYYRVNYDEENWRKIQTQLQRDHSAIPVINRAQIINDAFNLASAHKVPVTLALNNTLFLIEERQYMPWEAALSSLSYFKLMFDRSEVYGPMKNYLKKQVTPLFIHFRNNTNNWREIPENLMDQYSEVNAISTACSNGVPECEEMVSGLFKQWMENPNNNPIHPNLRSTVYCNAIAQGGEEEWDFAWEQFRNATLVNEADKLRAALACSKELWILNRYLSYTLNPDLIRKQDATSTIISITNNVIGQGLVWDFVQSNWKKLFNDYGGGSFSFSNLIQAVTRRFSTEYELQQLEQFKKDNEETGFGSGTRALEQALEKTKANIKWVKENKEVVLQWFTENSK

Question: What does the source list for `O=C([O-])CN1CCN(CC(=O)[O-])CCN(CC(=O)O)CCN(CC(=O)[O-])CC1.[Gd+3]` [Gd-DOTA]?
Answer: proton relaxivity R1 [1]: 4.0 mM^− 1S^− 1; T/NT of HT-1080 xenografts (treated or untreated) compared with HT-29 xenografts ([2]; Gd-DOTA, 1 h post-injection): no significant difference in T/NT values; tumor signal intensity on T1WI ([2]; HT-1080 xenograft, intraperitoneal injection, before treatment): high signal intensity; time of peak T/NT value post-injection ([2]; HT-1080 xenografts, i.p. injection, T/NT value-time curve): 1 h; tumor signal intensity on T1WI ([3]; HT-29 xenograft, intraperitoneal injection, before treatment): high signal intensity; time of peak T/NT value post-injection ([3]; HT-29 xenografts, i.p. injection, T/NT value-time curve): 1 h

Question: For `CC(C)C[C@H](NC(=O)[C@@H](O)[C@H](N)Cc1ccccc1)C(=O)O` [ubenimex], which “change in T/NT ratio after treatment” value ([2]; ubenimex 0.5 mg/kg/day i.p., 7 days, MRI on the 8th day) is on record?
Answer: decreased significantly

Question: And the “change of tumor size (sum of long and short diameters)” value ([4]; 7 days of ubenimex treatment)?
Answer: not changing significantly

Question: And the “sum of the long and short diameters of the tumor, before treatment” value ([4]; HT-1080, n = 5, before ubenimex, P = 0.39 before vs after)?
Answer: 3.1 ± 0.1 cm

Question: And the “sum of the long and short diameters of the tumor, after one week” value ([5]; HT-29, after one week, P = 0.001 vs before)?
Answer: 3.5 ± 0.2 cm

Question: And the “sum of the long and short diameters of the tumor, before” value ([5]; HT-29, before, P = 0.001 vs after one week)?
Answer: 2.9 ± 0.1 cm

Question: And the “expression of APN/CD13 in HT-1080 grafts after treatment” value (APN/CD13)?
Answer: decreased significantly; also recorded: markedly reduced

Question: For DOTA-G3CNGRC, which “inhibition of 99mTc-DOTA-G3CNGRC binding to the CD13 receptor” value (CD13 receptor) is on record?
Answer: inhibited by DOTA-G3CNGRC in a dose-dependent manner
